Measurements from ChEMBL document CHEMBL1138555, “N-acylated and N,N'-diacylated imidazolidine-2-thione derivatives and N,N'-diacylated tetrahydropyrimidine-2(1H)-thione analogues: synthesis and antiproliferative activity” (Eur J Med Chem, 2009).

Columns and labels:
ACHN = assay: Growth inhibition of human ACHN cells after 48 hrs by sulforhodamine B assay; format: functional
How it was run: (§1)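 NCI screen panel. Five 10-fold concentrations from 10^-4 to 10^-8 M. Exposure for the last 48 h of a 72 h incubation. Growth estimated by sulforhodamine B protein assay. GI50 is the concentration giving 50% growth inhibition. Where that level was not reached or was exceeded, the value is given as above or below the highest or lowest concentration tested.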

SK-OV-3 = assay: Growth inhibition of human SKOV3 cells after 48 hrs by sulforhodamine B assay; format: functional; conditions: SK-OV-3, 48 h; how it was run: as §1
HOP-92 = assay: Growth inhibition of human HOP92 cells after 48 hrs by sulforhodamine B assay; format: functional; conditions: HOP-92, 48 h; how it was run: as §1
U-251 = assay: Growth inhibition of human U251 cells after 48 hrs by sulforhodamine B assay; format: functional; conditions: U-251, 48 h
How it was run: (§2)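 NCI in vitro panel screen. Compounds tested at five 10-fold dilutions, 10^-4 to 10^-8 M. Cells in 96-well plates were exposed for the last 48 h of a 72 h incubation. Viability/growth was read by sulforhodamine B protein assay. GI50 is the concentration giving 50% growth inhibition. Values beyond the tested range are reported as greater or less than the maximum or minimum concentration.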

COLO 205 = assay: Growth inhibition of human COLO205 cells after 48 hrs by sulforhodamine B assay; format: functional; conditions: COLO 205, 48 h; how it was run: as §1
UACC-62 = assay: Growth inhibition of human UACC62 cells after 48 hrs by sulforhodamine B assay; format: functional; conditions: UACC-62, 48 h; how it was run: as §2
SF-295 = assay: Growth inhibition of human SF295 cells after 48 hrs by sulforhodamine B assay; format: functional; conditions: SF-295, 48 h; how it was run: as §1
[1] = Growth inhibition of human […] cells after 48 hrs by sulforhodamine B assay; format: functional; how it was run: as §1
NCI-H322M = assay: Growth inhibition of human NCI-H322M cells after 48 hrs by sulforhodamine B assay; format: functional; how it was run: as §1
Malme-3M = assay: Growth inhibition of human MALME-3M cells after 48 hrs by sulforhodamine B assay; format: functional; how it was run: as §1
TK-10 = assay: Growth inhibition of human TK10 cells after 48 hrs by sulforhodamine B assay; format: functional; conditions: TK-10, 48 h; how it was run: as §2
OVCAR-8 = assay: Growth inhibition of human OVCAR8 cells after 48 hrs by sulforhodamine B assay; format: functional; conditions: OVCAR-8, 48 h; how it was run: as §1
SK-MEL-28 = assay: Growth inhibition of human SK-MEL-28 cells after 48 hrs by sulforhodamine B assay; format: functional; conditions: SK-MEL-28, 48 h; how it was run: as §1
MOLT-4 = assay: Growth inhibition of human MOLT4 cells after 48 hrs by sulforhodamine B assay; format: functional; conditions: MOLT-4, 48 h; how it was run: as §1
LOX IMVI = assay: Growth inhibition of human LOXIMVI cells after 48 hrs by sulforhodamine B assay; format: functional; how it was run: as §1
SK-MEL-5 = assay: Growth inhibition of human SK-MEL-5 cells after 48 hrs by sulforhodamine B assay; format: functional; conditions: SK-MEL-5, 48 h; how it was run: as §1
PC-3 = assay: Growth inhibition of human PC3 cells after 48 hrs by sulforhodamine B assay; format: functional; conditions: PC-3, 48 h; how it was run: as §1
SK-MEL-2 = assay: Growth inhibition of human SK-MEL-2 cells after 48 hrs by sulforhodamine B assay; format: functional; conditions: SK-MEL-2, 48 h; how it was run: as §1
KM12 = assay: Growth inhibition of human KM12 cells after 48 hrs by sulforhodamine B assay; format: functional; conditions: KM12, 48 h; how it was run: as §1
SNB-19 = assay: Growth inhibition of human SNB19 cells after 48 hrs by sulforhodamine B assay; format: functional; conditions: SNB-19, 48 h; how it was run: as §2
HOP-62 = assay: Growth inhibition of human HOP62 cells after 48 hrs by sulforhodamine B assay; format: functional; conditions: HOP-62, 48 h; how it was run: as §1
HCT-15 = assay: Growth inhibition of human HCT15 cells after 48 hrs by sulforhodamine B assay; format: functional; conditions: HCT-15, 48 h; how it was run: as §1
HL-60(TB) = assay: Growth inhibition of human HL-60(TB) cells after 48 hrs by sulforhodamine B assay; format: functional; conditions: HL-60, 48 h
How it was run: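 NCI 60-cell-line screen protocol: cells exposed to compound at five 10-fold dilutions from 10^-4 to 10^-8 M for the last 48 h of a 72 h incubation. Sulforhodamine B protein assay estimated viability/growth. GI50 (50% growth inhibition) derived; where not reached or exceeded, reported as greater or less than the highest or lowest concentration tested.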

EKVX = assay: Growth inhibition of human EKVX cells after 48 hrs by sulforhodamine B assay; format: functional; how it was run: as §1
SW-620 = assay: Growth inhibition of human SW620 cells after 48 hrs by sulforhodamine B assay; format: functional; conditions: SW-620, 48 h; how it was run: as §2
MT4 = assay: Antiproliferative activity against human MT4 cells assessed as reduction of growth by MTT assay; format: functional, cell-based
How it was run: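 MT-4 lymphoblastoid T cells (ATCC) in RPMI 1640 with 10% FCS, penicillin/streptomycin, checked for mycoplasma. 1 × 10⁴ mock-infected cells per well with serial dilutions from a 100 mM DMSO stock. Incubated 4 days at 37 °C, viable cells counted by MTT. IC50 versus untreated controls by linear regression. Mean of three separate experiments.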

OVCAR-4 = assay: Growth inhibition of human OVCAR4 cells after 48 hrs by sulforhodamine B assay; format: functional; conditions: OVCAR-4, 48 h; how it was run: as §1
MCF7 = assay: Growth inhibition of human MCF7 cells after 48 hrs by sulforhodamine B assay; format: functional; conditions: MCF7, 48 h; how it was run: as §1
SN12C = assay: Growth inhibition of human SN12C cells after 48 hrs by sulforhodamine B assay; format: functional; how it was run: as §2
CAKI-1 = assay: Growth inhibition of human Caki1 cells after 48 hrs by sulforhodamine B assay; format: functional; conditions: CAKI-1, 48 h; how it was run: as §1
MDA-MB-435 = assay: Growth inhibition of human MDA-MB-435 cells after 48 hrs by sulforhodamine B assay; format: functional; conditions: MDA-MB-435, 48 h; how it was run: as §1
K562 = assay: Growth inhibition of human K562 cells after 48 hrs by sulforhodamine B assay; format: functional; conditions: K562, 48 h; how it was run: as §1
T47D = assay: Growth inhibition of human T47D cells after 48 hrs by sulforhodamine B assay; format: functional; how it was run: as §2
IGROV-1 = assay: Growth inhibition of human IGROV1 cells after 48 hrs by sulforhodamine B assay; format: functional; conditions: IGROV-1, 48 h; how it was run: as §1
786-0 = assay: Growth inhibition of human 786-0 cells after 48 hrs by sulforhodamine B assay; format: functional; conditions: 786-0, 48 h; how it was run: as §1
SR = assay: Growth inhibition of human SR cells after 48 hrs by sulforhodamine B assay; format: functional; how it was run: as §2
OVCAR-3 = assay: Growth inhibition of human OVCAR-3 cells after 48 hrs by sulforhodamine B assay; format: functional; conditions: OVCAR-3, 48 h; how it was run: as §1
UACC-257 = assay: Growth inhibition of human UACC257 cells after 48 hrs by sulforhodamine B assay; format: functional; conditions: UACC-257, 48 h; how it was run: as §2
NCI-H460 = assay: Growth inhibition of human NCI-H460 cells after 48 hrs by sulforhodamine B assay; format: functional; conditions: NCI-H460, 48 h; how it was run: as §1
MDA-MB-231 = assay: Growth inhibition of human MDA-MB-231 cells after 48 hrs by sulforhodamine B assay; format: functional; conditions: MDA-MB-231, 48 h; how it was run: as §1
DU-145 = assay: Growth inhibition of human DU145 cells after 48 hrs by sulforhodamine B assay; format: functional; conditions: DU-145, 48 h; how it was run: as §1
HT-29 = assay: Growth inhibition of human HT-29 cells after 48 hrs by sulforhodamine B assay; format: functional; conditions: HT-29, 48 h; how it was run: as §1
SF-268 = assay: Growth inhibition of human SF268 cells after 48 hrs by sulforhodamine B assay; format: functional; conditions: SF-268, 48 h; how it was run: as §1
NCI-H23 = assay: Growth inhibition of human NCI-H23 cells after 48 hrs by sulforhodamine B assay; format: functional; conditions: NCI-H23, 48 h; how it was run: as §1
NCI-H522 = assay: Growth inhibition of human NCI-H522 cells after 48 hrs by sulforhodamine B assay; format: functional; conditions: NCI-H522, 48 h; how it was run: as §1
BT-549 = assay: Growth inhibition of human BT549 cells after 48 hrs by sulforhodamine B assay; format: functional; conditions: BT-549, 48 h; how it was run: as §1
M14 = assay: Growth inhibition of human M14 cells after 48 hrs by sulforhodamine B assay; format: functional; conditions: M14, 48 h; how it was run: as §1
UO-31 = assay: Growth inhibition of human UO31 cells after 48 hrs by sulforhodamine B assay; format: functional; conditions: UO-31, 48 h; how it was run: as §2
A549 = assay: Growth inhibition of human A549 cells after 48 hrs by sulforhodamine B assay; format: functional; conditions: A549, 48 h; how it was run: as §1
RXF 393 = assay: Growth inhibition of human RXF393 cells after 48 hrs by sulforhodamine B assay; format: functional; conditions: RXF 393, 48 h; how it was run: as §1
NCI/ADR-RES = assay: Growth inhibition of human NCI/ADR-RES cells after 48 hrs by sulforhodamine B assay; format: functional; how it was run: as §1
HCT-116 = assay: Growth inhibition of human HCT116 cells after 48 hrs by sulforhodamine B assay; format: functional; conditions: HCT-116, 48 h; how it was run: as §1

## N#C/C(=C\N1CCN(C(=O)c2ccco2)C1=S)C(N)=O
ACHN
  GI50: 11 µM
SK-OV-3
  GI50: 42.6 µM
HOP-92
  GI50: 25.5 µM
U-251
  GI50: 11.5 µM
COLO 205
  GI50: 24.9 µM
UACC-62
  GI50: 14 µM
SF-295
  GI50: 32.1 µM
[1]
  GI50: 12.4 µM
NCI-H322M
  GI50: 17.6 µM
Malme-3M
  GI50: 12.5 µM
TK-10
  GI50: 12.1 µM
OVCAR-8
  GI50: 43.6 µM
SK-MEL-28
  GI50: 15.8 µM
MOLT-4
  GI50: 39.8 µM
LOX IMVI
  GI50: 2500 nM
SK-MEL-5
  GI50: 16.5 µM
PC-3
  GI50: 35.6 µM
SK-MEL-2
  GI50: 24.4 µM
KM12
  GI50: 7.5 µM
SNB-19
  GI50: 36.4 µM
HOP-62
  GI50: 25.6 µM
HCT-15
  GI50: 3.8 µM
HL-60(TB)
  GI50: 22 µM
EKVX
  GI50: 300 nM
SW-620
  GI50: 22.1 µM
MT4
  IC50: 4 µM
OVCAR-4
  GI50: 18.5 µM
MCF7
  GI50: 1700 nM
SN12C
  GI50: 12 µM
CAKI-1
  GI50: 11.8 µM
MDA-MB-435
  GI50: 14.6 µM
K562
  GI50: 9.1 µM
T47D
  GI50: 9.3 µM
IGROV-1
  GI50: 24 µM
786-0
  GI50: 18 µM
SR
  GI50: 3000 nM
OVCAR-3
  GI50: 19 µM
UACC-257
  GI50: 23.3 µM
NCI-H460
  GI50: 4 µM
MDA-MB-231
  GI50: 13.1 µM
DU-145
  GI50: 29.8 µM
HT-29
  GI50: 24.1 µM
SF-268
  GI50: 11.7 µM
NCI-H23
  GI50: 21.4 µM
NCI-H522
  GI50: 18.7 µM
BT-549
  GI50: 22.5 µM
M14
  GI50: 16.5 µM
UO-31
  GI50: 23.5 µM
A549
  GI50: 34.5 µM
RXF 393
  GI50: 19.2 µM
NCI/ADR-RES
  GI50: 25.4 µM
HCT-116
  GI50: 21.2 µM
